pIC50: −log10 of the molar value. Calls of active or inactive are those of the source. The calls are words filed in the database; no cut-off is given here.
Key:
Vero [1] = assay: Cytotoxicity against Vero-CD150w cells; type: functional; conditions: Chlorocebus sabaeus
Summary of the method: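 Uninfected cells were exposed to 2-fold compound dilutions from 600 µM down to 2.3 µM for 36 to 40 h. Remaining proliferation was then measured over 1 h by nonradioactive proliferation assay. CC50 comes from two independent replicates.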

Measles morbillivirus [2] = assay: Antiviral activity against wild type Measles virus Edmonston in Vero-CD150w cells by cytopathicity assay; type: functional, organism-based; conditions: for pIC50: Measles morbillivirus, Edmonston, Vero-CD150w, read-out: IC50
Summary of the method: (§1)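 Cells infected with MV Edmonston at MOI 0.2 pfu/cell in the presence of 2-fold compound dilutions, starting at 75–300 µM and ending at 0.3–1.2 µM. Two to four replicates per concentration; DMSO ≤0.1% with matched DMSO controls. Virus-induced cytopathicity was read at 96 h post-infection by nonradioactive proliferation assay. IC50 was taken from dose-response curves of replicate averages.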

Vero [3] = assay: Selectivity index, CC50 for Vero-CD150w cells/IC50 for Measles virus Edmonston; type: functional
Summary of the method: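 Ratio of CC50 to IC50. CC50: 2-fold dilutions from 600 µM, 36–40 h exposure, proliferation read-out, two independent replicates. IC50: suppression of cytopathicity at MOI 0.2 pfu/cell, 96 h, proliferation read-out, from dose-response curves of replicate averages.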

Measles morbillivirus [4] = assay: Antiviral activity against Measles virus variant in Vero-CD150w cells by cytopathicity assay; type: functional, organism-based
Summary of the method: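 MV variant carrying an F-protein point mutation at position 462. Cells infected at MOI 0.2 pfu/cell with 2-fold compound dilutions starting at 75–300 µM, in 2–4 replicates, with DMSO at most 0.1% and DMSO-matched controls. Cytopathicity quantified at 96 h post-infection by a nonradioactive proliferation assay. IC50 taken from dose-response curves of replicate averages.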

Measles morbillivirus [5] = assay: Antiviral activity against wild type Measles virus Edmonston in Vero-CD150w cells upto 100 uM by cytopathicity assay; type: functional, organism-based; summary of the method: as §1
Measles morbillivirus [6] = assay: Antiviral activity against wild type Measles virus Edmonston in Vero-CD150w cells at >75 uM by cytopathicity assay; type: functional, organism-based; summary of the method: as §1

| pIC50 (Measles morbillivirus [2]) | IC50 (Measles morbillivirus [2]; vero-cd150w) | SMILES | CC50 (Vero [1]) [µM] | Selectivity index (Vero [3]) | pIC50 (Measles morbillivirus [4]) | Activity (Measles morbillivirus [5]) | Activity (Measles morbillivirus [6]) |
| --- | --- | --- | --- | --- | --- | --- | --- |
| 5.07 | – | O=C(Cc1ccccc1)Nc1cccc([N+](=O)[O-])c1 | > 600 | >71 | – | – | – |
| 3.96 | – | O=C(Cc1ccccc1)Nc1ccc(F)cn1 | > 600 | >6 | – | – | – |
| < 4.12 | – | O=C(Cc1ccncc1)Nc1cccc([N+](=O)[O-])c1 | – | – | – | – | – |
| 4.26 | – | Nc1cc(NC(=O)Cc2ccccc2)cc(C(=O)O)c1 | > 600 | >11 | – | – | – |
| < 4.12 | – | O=C(Cc1cccnc1)Nc1cccc([N+](=O)[O-])c1 | – | – | – | – | – |
| < 4.00 | – | COc1cccc(CC(=O)Nc2cc([N+](=O)[O-])ccc2O)c1 | > 600 | – | – | – | – |
| – | – | Nc1cc(CO)cc(NC(=O)Cc2ccccc2)c1 | – | – | – | inactive | – |
| < 4.00 | – | COc1ccc(CC(=O)Nc2cc([N+](=O)[O-])ccc2O)cc1 | 600 | <6 | – | – | – |
| 4.17 | – | O=C(Cc1ccccc1)Nc1cc([N+](=O)[O-])ccc1OC(=O)Cc1ccccc1 | 75 | 1 | – | – | – |
| 3.87 | – | Nc1ccc(NC(=O)Cc2ccccc2)cc1 | > 600 | >4 | – | – | – |
| < 4.00 | – | O=C(COc1ccccc1)Nc1cc([N+](=O)[O-])ccc1O | 600 | <6 | – | – | – |
| < 3.52 | – | O=C(Cc1cccc(I)c1)Nc1cccc([N+](=O)[O-])c1 | – | – | – | – | – |
| 4.60 | – | O=C(Cc1ccccc1)Nc1cccc(O)c1 | > 600 | >24 | – | – | – |
| 4.33 | – | O=C(Cc1cccc(F)c1)Nc1cccc([N+](=O)[O-])c1 | – | – | – | – | – |
| < 4.12 | – | O=C(Cc1ccccn1)Nc1cccc([N+](=O)[O-])c1 | – | – | – | – | – |
| 4.12 | – | Nc1ccc(NC(=O)Cc2ccccc2)c(O)c1 | > 600 | >8 | – | – | – |
| 4.22 | – | O=C(Cc1ccccc1)Nc1ccccc1C(=O)O | > 600 | >10 | – | – | – |
| < 3.52 | – | O=C(Cc1ccccc1I)Nc1cccc([N+](=O)[O-])c1 | – | – | – | – | – |

| pIC50 (Measles morbillivirus [2]) | IC50 (Measles morbillivirus [2]; vero-cd150w) | SMILES | CC50 (Vero [1]) [µM] | Selectivity index (Vero [3]) | pIC50 (Measles morbillivirus [4]) | Activity (Measles morbillivirus [5]) | Activity (Measles morbillivirus [6]) |
| --- | --- | --- | --- | --- | --- | --- | --- |
| < 3.52 | – | O=[N+]([O-])c1ccc(O)c(NS(=O)(=O)Cc2ccccc2)c1 | – | – | – | – | – |
| – | – | Nc1ccc(CO)c(NC(=O)Cc2ccccc2)c1 | – | – | – | inactive | – |
| 4.74 | – | NC(=O)c1cc(N)cc(NC(=O)Cc2ccccc2)c1 | > 600 | >33 | – | – | – |
| < 4.12 | – | O=C(Cc1ccc(I)cc1)Nc1cccc([N+](=O)[O-])c1 | – | – | – | – | – |
| 4.20 | – | O=C(Cc1ccccc1)Nc1ccc(O)c([N+](=O)[O-])c1 | > 600 | >10 | – | – | – |
| 4.80 | – | O=C(Cc1ccccc1)Nc1ccc([N+](=O)[O-])cc1 | 550 | 34 | – | – | – |
| < 4.00 | – | O=C(COc1ccccc1)Nc1ccc([N+](=O)[O-])cc1O | > 600 | – | – | – | – |
| – | Not Active | Nc1ccc(NC(=O)COc2ccccc2)c(O)c1 | – | – | – | – | – |
| 4.33 | – | O=C(Cc1ccccc1)Nc1cc([N+](=O)[O-])ccc1O | 450 | 10 | – | – | – |
| 3.90 | – | NC(=O)c1ccc(O)c(NC(=O)Cc2ccccc2)c1 | > 600 | >5 | – | – | – |
| 4.18 | – | COC(=O)c1ccc(O)c(NC(=O)Cc2ccccc2)c1 | > 600 | >9 | – | – | – |
| 5.05 | – | O=C(Cc1ccc(F)cc1)Nc1cccc([N+](=O)[O-])c1 | – | – | – | – | – |
| 4.64 | – | Nc1cc(C(=O)NCc2ccccc2)cc([N+](=O)[O-])c1 | – | – | – | – | – |
| < 4.00 | – | O=C(Cc1ccccc1)Nc1cc(C(F)(F)F)ccc1O | > 600 | – | – | – | – |
| < 4.00 | – | O=C(Cc1ccccc1)Nc1ccc(F)c([N+](=O)[O-])c1 | 450 | <5 | – | – | – |
| – | – | O=C(Cc1ccccc1F)Nc1cccc([N+](=O)[O-])c1 | – | – | – | – | inactive |
| < 4.00 | – | O=C(Cc1ccccc1)Nc1ccccc1[N+](=O)[O-] | > 600 | – | – | – | – |
| < 4.00 | – | Nc1cc(N)cc(NC(=O)Cc2ccccc2)c1 | – | – | – | – | – |

| SMILES | pIC50 (Measles morbillivirus [2]) | IC50 (Measles morbillivirus [2]; vero-cd150w) | CC50 (Vero [1]) [µM] | Selectivity index (Vero [3]) | pIC50 (Measles morbillivirus [4]) | Activity (Measles morbillivirus [5]) | Activity (Measles morbillivirus [6]) |
| --- | --- | --- | --- | --- | --- | --- | --- |
| COC(=O)c1cc(NC(=O)Cc2ccccc2)cc([N+](=O)[O-])c1 | 5.40 | – | 440 | 110 | < 3.82 | – | – |
| NC(=O)c1ccc([N+](=O)[O-])cc1NC(=O)Cc1ccccc1 | 5.52 | – | 325 | 108 | < 3.82 | – | – |
| Nc1cc(NC(=O)Cc2ccccc2)cc([N+](=O)[O-])c1 | 4.96 | – | > 600 | >55 | < 3.82 | – | – |
| Nc1cccc(NC(=O)Cc2ccccc2)c1 | 4.72 | – | > 600 | >32 | < 3.82 | – | – |
| O=C(Cc1ccccc1)Nc1cc(CO)cc([N+](=O)[O-])c1 | 5.22 | – | > 600 | >100 | < 3.82 | – | – |
| O=C(Cc1ccccc1)Nc1ccccc1O | 4.89 | – | 525 | 40 | < 3.82 | – | – |
| O=C(Cc1ccccc1)Nc1cc(C(=O)O)cc([N+](=O)[O-])c1 | 5.30 | – | > 600 | >120 | < 3.82 | – | – |
| N#Cc1cccc(NC(=O)Cc2ccccc2)c1 | 5.19 | – | > 600 | >92 | < 3.82 | – | – |
| O=C(Cc1ccccc1)Nc1cc([N+](=O)[O-])cc([N+](=O)[O-])c1 | 4.52 | – | > 600 | >20 | < 3.82 | – | – |
| O=C(Cc1ccccc1)Nc1cc(NO)cc([N+](=O)[O-])c1 | 5.22 | – | 325 | 54 | < 4.12 | – | – |
| NC(=O)c1cc(NC(=O)Cc2ccccc2)cc([N+](=O)[O-])c1 | 5.43 | – | 170 | 46 | < 4.12 | – | – |
| Nc1ccc2oc(Cc3ccccc3)nc2c1 | 4.26 | – | > 600 | >10 | < 3.82 | – | – |

Reference: ChEMBL document CHEMBL1145335, “Nonpeptide inhibitors of measles virus entry” (J Med Chem, 2006)
